According to ChEMBL document CHEMBL5712904 (Cancers (Basel), 2018):
Calls of active or inactive are those of the source. The calls are words filed in the database; no cut-off is given here.

Key:
SK-OV-3 [1] = experiment: Upregulation of GLUT1 in human SK-OV-3 cells at 0.25 mM after 24 hrs by immunoblotting analysis; assay type: functional, cell-based
OVCAR-3 [2] = experiment: Upregulation of GLUT1 in human OVCAR-3 cells at 0.25 mM after 24 hrs by immunoblotting analysis; assay type: functional, cell-based
SK-OV-3 [3] = experiment: […] of glycolysis in human SK-OV-3 cells ssessed as decrease in conversion of D-[5-3H(N)]-glucose to 3H2O at 0.25 mM incubated for 24 hrs by liquid scintillation counting; assay type: functional, cell-based
Method in brief: (§1)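 Medium was acidified to 0.2 N HCl, and 3H2O was allowed to diffuse into water for 3 days before scintillation counting. Results are given as % glucose conversion/5 × 10^5 cells/6 h, triplicates.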

OVCAR-3 [4] = experiment: […] of glycolysis in human OVCAR-3 cells ssessed as decrease in conversion of D-[5-3H(N)]-glucose to 3H2O at 0.25 mM incubated for 24 hrs by liquid scintillation counting; assay type: functional, cell-based; method in brief: as §1
SK-OV-3 [5] = experiment: Upregulation of GLUT1 in human SK-OV-3 cells at 50 nM after 24 hrs by immunoblotting analysis; assay type: functional, cell-based
OVCAR-3 [6] = experiment: Upregulation of GLUT1 in human OVCAR-3 cells at 50 […] after 24 hrs by immunoblotting analysis; assay type: functional, cell-based
SK-OV-3 [7] = experiment: […] of glycolysis in human SK-OV-3 cells ssessed as decrease in conversion of D-[5-3H(N)]-glucose to 3H2O at 50 nM incubated for 24 hrs by liquid scintillation counting; assay type: functional, cell-based; method in brief: as §1
OVCAR-3 [8] = experiment: […] of glycolysis in human OVCAR-3 cells ssessed as decrease in conversion of D-[5-3H(N)]-glucose to 3H2O at 50 nM incubated for 24 hrs by liquid scintillation counting; assay type: functional, cell-based; method in brief: as §1
SK-OV-3 [9] = experiment: Antiproliferative activity against human SK-OV-3 cells assessed as reduction in number of cells at 25 to 75 nM after 24 hrs; assay type: functional, cell-based; conditions: dose 25-75 nM
Method in brief: (§2)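 Cells were grown in 12-well plates in RPMI 1640 with 10% FBS and treated with 0, 25, 50 or 75 nM inhibitor for 24 h. They were then trypsinized and counted with a Coulter counter. Data are mean ± SD of triplicates.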

OVCAR-3 [10] = experiment: Antiproliferative activity against human OVCAR-3 cells assessed as reduction in number of cells at 25 to 75 nM after 24 hrs; assay type: functional, cell-based; conditions: dose 25-75 nM; method in brief: as §2
SK-OV-3 [11] = experiment: Antiproliferative activity against human SK-OV-3 cells assessed as reduction in number of cells at 75 nM after 24 to 72 hrs; assay type: functional, cell-based; conditions: time 24-72 hrs
Method in brief: (§3)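 For 72-h growth curves, cells in 12-well plates in RPMI 1640 with 10% FBS were grown with or without 75 nM inhibitor. Cell numbers were determined by Coulter counting after trypsinization. Data are mean ± SD of triplicates.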

OVCAR-3 [12] = experiment: Antiproliferative activity against human OVCAR-3 cells assessed as reduction in number of cells at 75 nM after 24 to 72 hrs; assay type: functional, cell-based; conditions: time 24-72 hrs; method in brief: as §3
HEY [13] = experiment: Antiproliferative activity against human HEY cells assessed as reduction in number of cells at 75 nM after 24 to 72 hrs; assay type: functional, cell-based; conditions: time 24-72 hrs; method in brief: as §3
A2780 [14] = experiment: Antiproliferative activity against human A2780 cells assessed as reduction in number of cells at 75 nM after 24 to 72 hrs; assay type: functional, cell-based; conditions: time 24-72 hrs; method in brief: as §3
OVCAR-3 [15] = experiment: Antiproliferative activity against human OVCAR-3 cells assessed as reduction in cell viability after 72 hrs by MTT assay; assay type: functional, cell-based; conditions: OVCAR-3, 72 h
Method in brief: (§4)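 Cells in RPMI 1640 with 10% FBS were exposed to inhibitor over a range up to 10 µM for 72 h. Viability was read by MTT staining with absorbance at 570 nm, and IC50 was obtained by curve fitting. Data are mean ± SD of triplicates, representative of 3 independent experiments.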

SK-OV-3 [16] = experiment: Antiproliferative activity against human SK-OV-3 cells assessed as reduction in cell viability after 72 hrs MTT assay; assay type: functional, cell-based; conditions: SK-OV-3, 72 h; method in brief: as §4
HEY [17] = experiment: Antiproliferative activity against human HEY cells assessed as reduction in cell viability after 72 hrs MTT assay; assay type: functional, cell-based; method in brief: as §4
SK-OV-3 [18] = experiment: Antiproliferative activity against human SK-OV-3 cells assessed as decrease in number of colonies at 75nM after 3 weeks by crystal violet staining based assay; assay type: functional, cell-based
Method in brief: (§5)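 Soft agar colony assay: wells pre-coated with 0.6% agar in complete medium, with cells overlaid in medium containing 0.3% agar. Fresh 0.3% agar medium was added every 3–5 days. Inhibitor was 75 nM for SKOV-3 and OVCAR-3. After 3 weeks, colonies were crystal violet stained and counted above 100 μm diameter (SKOV-3, A2780) or 50 μm (OVCAR-3), reported as colonies per well.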

OVCAR-3 [19] = experiment: Antiproliferative activity against human OVCAR-3 cells assessed as decrease in number of colonies at 75nM after 3 weeks by crystal violet staining based assay; assay type: functional, cell-based; method in brief: as §5
HEY [20] = experiment: Antiproliferative activity against human HEY cells assessed as decrease in number of colonies at 75nM after 3 weeks by crystal violet staining based assay; assay type: functional, cell-based
A2780 [21] = experiment: Antiproliferative activity against human A2780 cells assessed as decrease in number of colonies at 75nM after 3 weeks by crystal violet staining based assay; assay type: functional, cell-based; method in brief: as §5
SK-OV-3 [22] = experiment: Antitumor activity against human SK-OV-3 cells xenografted in NSG mouse assessed as reduction tumor volume at 4.5 mg/kg/day, po for 4 weeks relative to control; assay type: functional; set-up: scale not given: the % may be the effect or the level left
Method in brief: (§6)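 Female NSG mice aged 6–7 weeks received 4 × 10^6 SKOV-3 cells in serum-free medium s.c. on the right flank. At about 100 mm3, mice were grouped 5 per group and gavaged daily at 0, 1.5, 3 or 4.5 mg/kg for 28 days. Caliper volume was calculated as lw2/2, with body weights tracked and endpoint tumors weighed; mean ± SD.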

SK-OV-3 [23] = experiment: Antitumor activity against human SK-OV-3 cells xenografted in NSG mouse assessed as reduction tumor weight at 4.5 mg/kg/day, po for 4 weeks relative to control; assay type: functional; set-up: scale not given: the % may be the effect or the level left; method in brief: as §6
[24] = Toxicity in NSG mouse xenografted with SK-OV-3 cells assessed as reduction in body weight at 4.5 mg/kg/day, po for 4 weeks relative to control; assay type: organism-based; set-up: scale not given: the % may be the effect or the level left; conditions: in vivo, 672 h; method in brief: as §6
[25] = Antitumor activity against human derived High-grade serous ovarian cancer cell xenografted in NSG mouse model of OVC-PDX2 assessed as decrease in tumor volume at 4 mg/kg/day, po 30 days relative to control; assay type: functional, Ovarian carcinoma cell; set-up: scale not given: the % may be the effect or the level left; conditions: time 30 day
Method in brief: (§7)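 Serous ovarian carcinoma fragments of 1–2 mm3 were implanted s.c. on the right flank of 6–8-week female NSG mice and re-passaged at about 1 cm3. At an average of 100 mm3, mice were grouped 5 per group and gavaged with 4 mg/kg/day for 30 days. Caliper volume was calculated as lw2/2, with body weight monitored and endpoint xenografts weighed.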

[26] = Antitumor activity against human derived High-grade serous ovarian cancer cell xenografted in NSG mouse model of OVC-PDX3 assessed as decrease in tumor volume at 4 mg/kg/day, po 30 days relative to control; assay type: functional, Ovarian carcinoma cell; set-up: scale not given: the % may be the effect or the level left; conditions: time 30 day; method in brief: as §7
[27] = Antitumor activity against human derived High-grade serous ovarian cancer cell xenografted in NSG mouse model of OVC-PDX2 assessed as decrease in tumor weight at 4 mg/kg/day, po 30 days relative to control; assay type: functional, Ovarian carcinoma cell; set-up: scale not given: the % may be the effect or the level left; conditions: time 30 day; method in brief: as §7
[28] = Antitumor activity against human derived High-grade serous ovarian cancer cell xenografted in NSG mouse model of OVC-PDX3 assessed as decrease in tumor weight at 4 mg/kg/day, po 30 days relative to control; assay type: functional, Ovarian carcinoma cell; set-up: scale not given: the % may be the effect or the level left; conditions: time 30 day; method in brief: as §7
[29] = Toxicity in NSG mouse xenografted with human derived High-grade serous ovarian cancer cell model of OVC-PDX2 assessed as reduction in body weight at 4 mg/kg/day, po for 30 days relative to control; assay type: organism-based; conditions: in vivo, 720 h, time 30 day; method in brief: as §7
[30] = Toxicity in NSG mouse xenografted with human derived High-grade serous ovarian cancer cell model of OVC-PDX3 assessed as reduction in body weight at 4 mg/kg/day, po for 30 days relative to control; assay type: organism-based; conditions: in vivo, 720 h, time 30 day; method in brief: as §7
A2780 [31] = experiment: Antiproliferative activity against human A2780 cells assessed as reduction in cell viability up to 2 uM after 72 hrs by MTT assay; assay type: functional, cell-based; method in brief: as §4
SK-OV-3 [32] = experiment: Antiproliferative activity against human SK-OV-3 cells assessed as decrease in size colonies at 75nM after 3 weeks by crystal violet staining based assay; assay type: functional, cell-based; method in brief: as §5
OVCAR-3 [33] = experiment: Antiproliferative activity against human OVCAR-3 cells assessed as decrease in size of colonies at 75nM after 3 weeks by crystal violet staining based assay; assay type: functional, cell-based; method in brief: as §5
HEY [34] = experiment: Antiproliferative activity against human HEY cells assessed as decrease in size of colonies at 75nM after 3 weeks by crystal violet staining based assay; assay type: functional, cell-based
A2780 [35] = experiment: Antiproliferative activity against human A2780 cells assessed as decrease in size of colonies at 75nM after 3 weeks by crystal violet staining based assay; assay type: functional, cell-based; method in brief: as §5
SK-OV-3 [36] = experiment: Upregulation of GLUT1 in human SKOV-3 cells at 2 mM after 24 hrs by immunoblotting analysis; assay type: functional, cell-based
OVCAR-3 [37] = experiment: Upregulation of GLUT1 in human OVCAR-3 cells at 2 mM after 24 hrs by immunoblotting analysis; assay type: functional, cell-based
SK-OV-3 [38] = experiment: […] of glycolysis in human SK-OV-3 cells ssessed as decrease in conversion of D-[5-3H(N)]-glucose to 3H2O at 2 mM incubated for 24 hrs by liquid scintillation counting; assay type: functional, cell-based; method in brief: as §1
OVCAR-3 [39] = experiment: […] of glycolysis in human OVCAR-3 cells ssessed as decrease in conversion of D-[5-3H(N)]-glucose to 3H2O at 2 mM incubated for 24 hrs by liquid scintillation counting; assay type: functional, cell-based; method in brief: as §1

CCOC(=O)[C@@]1(CCCCCCOc2ccc(Cl)cc2)CO1
Activity (SK-OV-3 [1]): Active
Activity (OVCAR-3 [2]): Active
Activity (SK-OV-3 [3]): Active
Activity (OVCAR-3 [4]): Active

COc1ccc([C@@H](O)[C@@H](C)Oc2ccc([C@H]3O[C@H](c4ccc(O[C@H](C)[C@H](O)c5ccc6c(c5)OCO6)c(OC)c4)[C@H](C)[C@H]3C)cc2OC)cc1OC
Activity (SK-OV-3 [5]): Active
Activity (OVCAR-3 [6]): Active
Activity (SK-OV-3 [7]): Active
Activity (OVCAR-3 [8]): Active

Cc1c(NC(=O)c2cc(C(N)=O)nc3cc(F)ccc23)c(C(F)(F)F)nn1Cc1ccc(C#N)cc1 [BAY-876]
Activity (SK-OV-3 [9]): Dose-Dependent Effect
Activity (OVCAR-3 [10]): Dose-Dependent Effect
Activity (SK-OV-3 [11]): Active
Activity (OVCAR-3 [12]): Active
Activity (HEY [13]): Active
Activity (A2780 [14]): inactive
IC50 (OVCAR-3 [15]): 60 nM
IC50 (SK-OV-3 [16]): 188 nM
IC50 (HEY [17]): 1000 nM
Activity (SK-OV-3 [18]): Active
Activity (OVCAR-3 [19]): Active
Activity (HEY [20]): Active
Activity (A2780 [21]): inactive
Activity (SK-OV-3 [22]): 68%
Activity (SK-OV-3 [23]): 66%
Activity [24]: 18%
Activity [25]: >60%
Activity [26]: >60%
Activity [27]: 50%
Activity [28]: 71%
Activity [29]: Non-Toxic
Activity [30]: Non-Toxic
Activity (A2780 [31]): inactive
Activity (SK-OV-3 [32]): Active
Activity (OVCAR-3 [33]): Active
Activity (HEY [34]): Active
Activity (A2780 [35]): inactive

CN(C)C(=N)NC(=N)N
Activity (SK-OV-3 [36]): Active
Activity (OVCAR-3 [37]): Active
Activity (SK-OV-3 [38]): Active
Activity (OVCAR-3 [39]): Active
